This is a sample that favours compounds with a hit; in the whole collection about 2.2% have one here.
PGC1a acetyl inh: PGC1a acetylation modulation, inhibitor mode | U2OS PGC1a acetylation, AlphaScreen anti-acetyl-lysine; with virally co-expressed GCN5 acetyltransferase | actives 0.17% (n = 350,000) | AID 651687 | inhibition, % at 15.6 µM;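 active = every replicate shows inhibition of at least 40%; inconclusive = mean inhibition at least 40% but some replicate below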;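 note: 0% = neutral control wells and 100% = positive control wells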
SIRT5 block: inhibitors of human sirtuin-5 desuccinylase | Q9NXA8 | Purified SirT5, succinyl-peptide AMC, trypsin-coupled fluorescence | inhibition, % at 15 µM | actives 1.1% (n = 330,000); in the data active = inhibition above about 15%; inconclusive = no clear call, values can overlap the other calls
Target sequence (Q9NXA8 whole entry, looked up): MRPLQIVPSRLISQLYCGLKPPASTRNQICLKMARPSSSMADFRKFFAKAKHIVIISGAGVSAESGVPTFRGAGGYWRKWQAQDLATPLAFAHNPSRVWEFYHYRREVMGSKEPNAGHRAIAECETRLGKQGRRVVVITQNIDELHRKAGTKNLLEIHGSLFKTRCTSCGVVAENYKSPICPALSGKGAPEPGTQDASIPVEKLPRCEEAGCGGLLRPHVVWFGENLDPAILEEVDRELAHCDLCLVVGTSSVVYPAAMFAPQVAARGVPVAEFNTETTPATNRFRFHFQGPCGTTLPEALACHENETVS
FGF22 binding: FGF22 (human) thermal shift binding; Q9HCT0; recombinant FGF22 thermal shift, SYPRO orange fluorescence; percent of sucrose octasulfate shift, DMSO zero; activity (Tm shift, normalised), % at 9.99 µM; actives 1.5% (n = 340,000); AID 651658;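 active = mean Tm shift, scaled 0 neutral to 100 positive control, at about 1.3% or above, every replicate too, limit read from the data; inconclusive = no clear call, values can overlap the other calls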
Target sequence (Q9HCT0 whole entry, looked up): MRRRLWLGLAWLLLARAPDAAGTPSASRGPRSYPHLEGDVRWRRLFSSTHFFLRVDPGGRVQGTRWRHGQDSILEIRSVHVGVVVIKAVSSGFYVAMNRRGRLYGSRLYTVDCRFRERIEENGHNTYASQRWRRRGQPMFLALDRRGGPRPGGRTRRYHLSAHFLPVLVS
ERAP1 inh: ERAP1 (human) enzyme inhibition. actives 0.15% (n = 340,000). recombinant ERAP1, Leu-AMC fluorescence, 60 min. Q9NZ08. inhibition, % at 10.7 µM;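 active = mean replicate inhibition of at least 30%, or all replicates individually reaching that 30% level; inactive = mean below 30% and not every replicate reaching it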;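 note: 0% = neutral control wells and 100% = L-leucinethiol positive control wells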
FN deposition inh: fibronectin deposition inhibition; AH1F fibroblasts, Alexa488-fibronectin deposition fluorescence, overnight; inhibition, % at 12.6 µM; actives 0.086% (n = 350,000);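 active = mean inhibition across replicates of 30% or more, regardless of how many single replicates reach that level; inconclusive = mean under 30% yet at least half of replicates reach 30%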;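 note: positive control wells lacked labelled fibronectin entirely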
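material = AH1F fibroblast monolayer depositing Alexa488-labelled fibronectin into matrix | amount = 10000 AH1F cells/well | buffer or medium = DMEM plus 2% serum, read in PBS | incubation = 1 h cell adhesion before compound, then overnight fibronectin incubation | detection = fluorescence at 485 nm excitation, 525 nm emission | evaluation = percent inhibition as loss of matrix-bound fibronectin fluorescence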
Active calls of the source: *; ? = inconclusive; / = no result given.

SMILES | PGC1a acetyl inh | SIRT5 block | FGF22 binding | ERAP1 inh | FN deposition inh
CCC(C)n1nccc1NC(=O)C(C)Cl (stereo not given) | / | -3 | 43* | -4 | -15
COc1ccccc1NC(=O)N[C@H]1CC[C@@H](CCNS(=O)(=O)c2ccc(F)cc2)O[C@@H]1CO | -5 | 19* | 0 | 3 | /
O=c1cc(CSc2nnnn2-c2ccc(O)cc2)nc2sccn12 | 10 | 38* | 0 | -1 | 2
C[C@@H]1CN([C@H](C)CO)C(=O)c2cc(NC(=O)Cc3ccccc3)ccc2O[C@@H](C)CCCCO[C@@H]1CN(C)C(=O)c1ccccc1 | 0 | 1 | 0 | 0 | /
COc1ccc(/C=C(\NC(=O)c2ccc([N+](=O)[O-])cc2)C(=O)N2CCOCC2)cc1 | -3 | -2 | 43* | -2 | -1
O=C(O)c1ccc(NS(=O)(=O)c2ccc(C(=O)Nc3ccccc3)cc2)cc1 | 1 | -1 | 0 | -1 | /
O=C(CSc1nc2ccccc2c(=O)n1-c1ccc(SC(F)F)cc1)Nc1ccc(N2CCOCC2)cc1 | -11 | -3 | 43* | 1 | 1
O=C1CCCc2[nH]c(-c3ccccc3)nc21 | / | 0 | 43* | 2 | 0
CC(C)(C)NC(=O)CSc1nc2cccnc2n1C1CCCCC1 | 0 | 20* | 0 | 1 | -5
CCC(=O)NNC(=O)CCC(=O)Nc1ccc(C)cc1C | 0 | -2 | 43* | -5 | 3
C[C@H](CO)N1C[C@H](C)[C@@H](CN(C)C(=O)NC2CCCCC2)OCCCC[C@H](C)Oc2ccc(NC(=O)Nc3ccc(F)cc3)cc2C1=O | -16 | 9 | 0 | 0 | 10
CC1CN(C(=O)c2cc3cc([N+](=O)[O-])ccc3oc2=O)CC(C)O1 (stereo not given) | 11 | 3 | 0 | / | 6
CCOC(=O)C(C)Sc1nc2c(c(-c3cccs3)c1C#N)CCC2 (stereo not given) | / | -1 | 0 | -2 | -3
Cc1ccccc1S(=O)(=O)N1C[C@@H](O)COC[C@H]2O[C@@H](CC(=O)O)CC[C@@H]21 | 3 | 3 | 0 | 1 | -5
Cc1ccc(C(c2c(NC(=O)c3ccco3)sc(C)c2C)N2CCOCC2)cc1 (stereo not given) | -4 | / | 0 | 0 | -3
CCn1c(SCC(=O)NCc2ccco2)nnc1C1CCCC1 | -1 | -2 | 1 | 0 | -4
COc1ccc2[nH]cc(CCNS(=O)(=O)Cc3ccccc3)c2c1 | -16 | 4 | 43* | 2 | -13
CCC(c1nnnn1C(C)(C)C)N1CCN(Cc2ccccc2OC)CC1 (stereo not given) | -4 | 17* | 0 | -3 | /
CCCCNC(=O)C[C@@H]1C[C@@]2(C(=O)OC)CC(C)(C)CC=C2N(CCc2ccc(OC)c(OC)c2)C1=O | / | / | 40* | -4 | 6
CCc1cccc(NC(=O)c2cc(S(=O)(=O)N3CCCCC3)ccc2N2CCOCC2)c1 | -5 | / | 43* | 1 | 3
COc1ccc(S(=O)(=O)Nc2ccc3c(c2)C(=O)N([C@H](C)CO)C[C@@H](C)[C@@H](CN(C)Cc2ccc(Oc4ccccc4)cc2)O3)cc1 | -7 | 30* | 0 | -1 | /
CC(C)[C@@H]1C(=O)N[C@H](c2ccc3c(c2)OCO3)CC=CC[C@@H](C)Oc2ccccc2C(=O)N1C (mixture of isomers) | / | / | / | / | 6
Cc1ccc(Cn2nc(C)c(/C=N/NC(=O)c3cccnc3)c2C)cc1 | / | -2 | 43* | -2 | -4
CCCN(C)C[C@@H]1OCCCC[C@@H](C)Oc2ccc(NS(C)(=O)=O)cc2C(=O)N([C@H](C)CO)C[C@H]1C | 4 | 3 | 0 | 1 | /
COc1ccc(S(=O)(=O)Nc2ccc3c(c2)C(=O)N([C@H](C)CO)C[C@@H](C)[C@H](CN(C)Cc2ccc(Oc4ccccc4)cc2)O3)cc1 | 7 | 22* | 0 | -1 | /
SMILES | PGC1a acetyl inh | SIRT5 block | FGF22 binding | ERAP1 inh | FN deposition inh
O=C(Cn1c(-c2ccccc2)c[n+]2ccsc12)c1ccc([N+](=O)[O-])cc1 | / | -1 | 43* | 2 | -1
Cc1cc(C)cc(NC(=S)N(Cc2ccc(Cl)cc2)Cc2ccc(C(=O)O)cc2)c1 | 7 | 13 | / | -6 | 17
CC(C)Cc1nnc(NC(=O)Cc2cccs2)s1 | -1 | 5 | 43* | 5 | /
O=C(Nc1cccc2ncccc12)c1ccc(Cl)cc1 | 20 | 1 | 0 | 5 | 2
O=C(Nc1cccc2ccccc12)OCc1ccccc1 | 18 | -4 | 44* | -6 | 9
[N-]=[N+]=Nc1ccccc1C[C@@]1(C(=O)NCc2ccccc2)N=C(c2ccc(OCCCO)cc2)O[C@@H]1c1ccccc1N=[N+]=[N-] | -16 | 5 | 0 | -3 | /
C[C@@H]1CN([C@H](C)CO)C(=O)c2cc(NC(=O)Nc3ccc4c(c3)OCO4)ccc2O[C@@H]1CN(C)C(=O)NC1CCCCC1 | -10 | 7 | 0 | 1 | /
Cc1cc(=O)oc2cc(OCC(=O)Nc3ccccc3C(N)=O)c(Cl)cc12 | 9 | -1 | 43* | 0 | -10
CCCc1cc(=O)[nH]c(SCc2nc3ccc([N+](=O)[O-])cc3[nH]2)n1 | / | 1 | 43* | -3 | 1
COc1ccccc1C(=O)NCCC(=O)Nc1ccc(OC(F)(F)F)cc1 | -18 | 102* | 43 | -4 | 5
COc1ccc(-c2nc(CCl)cs2)cc1OC | / | -10 | 0 | -3 | /
CN1C(=O)c2cc(NC(=O)C3CCCC3)ccc2OC[C@@H]2O[C@@H](CC(=O)NCC(F)(F)F)CC[C@@H]21 | 4 | -1 | 0 | -1 | -13
COc1cccc(N2CC(=O)N(c3cccc(OC)c3)CC2=O)c1 | / | 4 | 44* | -4 | -5
O=S(=O)(NC(=S)NC1CCCCC1)c1ccccc1 | 6 | -3 | 1 | -2 | -1
CCCCNc1ccc2c(c1)OC[C@@H](C)NS2(=O)=O | / | -2 | 0 | 6 | 1
COc1cccc(-c2cnc3c(c2)C(=O)N([C@H](C)CO)C[C@H](C)[C@H](CN(C)C)O3)c1 | 1 | -1 | 1 | 2 | -4
C[C@@H](NC(=O)C[C@H]1C=C[C@H](NC(=O)C2CCC2)[C@H](CO)O1)c1ccccc1 | -2 | 1 | 0 | 1 | -14

High-throughput results deposited in PubChem by Broad Institute.
